Test results from ChEMBL document CHEMBL4689842, “EUbOPEN Chemogenomics Library wave 1” (2021).

Test system: Fibroblast
Assay: Multiplex assay against human fibroblast
Type: toxicity, cell-based
Outline: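 Four dyes were applied at seeding to live cells: Hoechst33342, BioTracker Green Microtubule Cytoskeleton Dye, MitoTracker Red and Annexin V Alexa Fluor 680. Imaging after compound addition used a CQ1 microscope at 37°C and 5% CO2. CellPathfinder machine-learning gating then sorted cells into Hoechst high-intensity objects or normal cells, normal cells into healthy, pyknosed or fragmented nuclei, and pyknosed cells into mitotic or apoptotic, with tubulin, mitochondrial-mass and membrane-permeability phenotypes given as per cents of healthy-nucleus cells.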

[1] = 12 h, 1 µM, compound concentration 1 uM, replicate 1
[2] = 12 h, 1 µM, compound concentration 1 uM, replicate 2
[3] = 12 h, 10 µM, compound concentration 10 uM, replicate 1
[4] = 12 h, 10 µM, compound concentration 10 uM, replicate 2
[5] = 24 h, 1 µM, compound concentration 1 uM, replicate 1
[6] = 24 h, 1 µM, compound concentration 1 uM, replicate 2
[7] = 24 h, 10 µM, compound concentration 10 uM, replicate 1
[8] = 24 h, 10 µM, compound concentration 10 uM, replicate 2

Q: How did the “Population Apoptotic (%)” value [1] turn out when `CCn1cc(-c2ccnc3[nH]c(-c4cccc(CN(C)C)c4)cc23)c(-c2ccc(NC(=O)N(C)C)cc2)n1` [GSK-1070916] was run?
A: 80%

Q: And the “Population Fragmented Nuclei (%)” value [1]?
A: 33%

Q: What about the “Population Healthy Nuclei (%)” value [1] of the same compound?
A: 51%

Q: And the “Population Hoechst High Intensity Objects (%)” value [1]?
A: 13%

Q: And the “Population Membrane Permeable-Phenotype (%)” value [1]?
A: 4%

Q: What about the “Population Mitochondria Different-Phenotype (%)” value [1] of the same compound?
A: 0%

Q: What about the “Population Mitotic Cells (%)” value [1] of the same compound?
A: 19%

Q: And the “Population Normal (%)” value [1]?
A: 86%

Q: And the “Population Pyknosed Nuclei (%)” value [1]?
A: 14%

Q: What about the “Population Tubulin-Different-Phenotype (%)” value [1] of the same compound?
A: 5%

Q: What about the “Total Cell Count” value [1] of the same compound?
A: 205

Q: And the “Population Apoptotic (%)” value [2]?
A: 25%

Q: What about the “Population Fragmented Nuclei (%)” value [2] of the same compound?
A: 56%

Q: And the “Population Healthy Nuclei (%)” value [2]?
A: 34%

Q: What about the “Population Hoechst High Intensity Objects (%)” value [2] of the same compound?
A: 46%

Q: And the “Population Membrane Permeable-Phenotype (%)” value [2]?
A: 26%

Q: What about the “Population Mitochondria Different-Phenotype (%)” value [2] of the same compound?
A: 6%

Q: What about the “Population Mitotic Cells (%)” value [2] of the same compound?
A: 75%

Q: What about the “Population Normal (%)” value [2] of the same compound?
A: 53%

Q: And the “Population Pyknosed Nuclei (%)” value [2]?
A: 9%

Q: And the “Population Tubulin-Different-Phenotype (%)” value [2]?
A: 13%

Q: And the “Total Cell Count” value [2]?
A: 83

Q: What about the “Population Apoptotic (%)” value [3] of the same compound?
A: 60%

Q: And the “Population Fragmented Nuclei (%)” value [3]?
A: 23%

Q: What about the “Population Healthy Nuclei (%)” value [3] of the same compound?
A: 56%

Q: What about the “Population Hoechst High Intensity Objects (%)” value [3] of the same compound?
A: 44%

Q: What about the “Population Membrane Permeable-Phenotype (%)” value [3] of the same compound?
A: 5%

Q: What about the “Population Mitochondria Different-Phenotype (%)” value [3] of the same compound?
A: 2%

Q: And the “Population Mitotic Cells (%)” value [3]?
A: 39%

Q: What about the “Population Normal (%)” value [3] of the same compound?
A: 55%

Q: And the “Population Pyknosed Nuclei (%)” value [3]?
A: 19%

Q: What about the “Population Tubulin-Different-Phenotype (%)” value [3] of the same compound?
A: 27%

Q: What about the “Total Cell Count” value [3] of the same compound?
A: 473

Q: And the “Population Apoptotic (%)” value [4]?
A: 33%

Q: What about the “Population Fragmented Nuclei (%)” value [4] of the same compound?
A: 54%

Q: What about the “Population Healthy Nuclei (%)” value [4] of the same compound?
A: 35%

Q: And the “Population Hoechst High Intensity Objects (%)” value [4]?
A: 49%

Q: And the “Population Membrane Permeable-Phenotype (%)” value [4]?
A: 4%

Q: And the “Population Mitochondria Different-Phenotype (%)” value [4]?
A: 13%

Q: And the “Population Mitotic Cells (%)” value [4]?
A: 66%

Q: And the “Population Normal (%)” value [4]?
A: 50%

Q: And the “Population Pyknosed Nuclei (%)” value [4]?
A: 9%

Q: And the “Population Tubulin-Different-Phenotype (%)” value [4]?
A: 52%

Q: And the “Total Cell Count” value [4]?
A: 127

Q: What about the “Population Apoptotic (%)” value [5] of the same compound?
A: 70%

Q: What about the “Population Fragmented Nuclei (%)” value [5] of the same compound?
A: 32%

Q: What about the “Population Healthy Nuclei (%)” value [5] of the same compound?
A: 56%

Q: And the “Population Hoechst High Intensity Objects (%)” value [5]?
A: 19%

Q: And the “Population Membrane Permeable-Phenotype (%)” value [5]?
A: 3%

Q: And the “Population Mitochondria Different-Phenotype (%)” value [5]?
A: 1%

Q: What about the “Population Mitotic Cells (%)” value [5] of the same compound?
A: 30%

Q: And the “Population Normal (%)” value [5]?
A: 80%

Q: What about the “Population Tubulin-Different-Phenotype (%)” value [5] of the same compound?
A: 5%

Q: What about the “Total Cell Count” value [5] of the same compound?
A: 222

Q: And the “Population Apoptotic (%)” value [6]?
A: 66%

Q: And the “Population Fragmented Nuclei (%)” value [6]?
A: 62%

Q: And the “Population Healthy Nuclei (%)” value [6]?
A: 26%

Q: And the “Population Hoechst High Intensity Objects (%)” value [6]?
A: 23%

Q: And the “Population Membrane Permeable-Phenotype (%)” value [6]?
A: 21%

Q: And the “Population Mitochondria Different-Phenotype (%)” value [6]?
A: 14%

Q: What about the “Population Mitotic Cells (%)” value [6] of the same compound?
A: 33%

Q: What about the “Population Normal (%)” value [6] of the same compound?
A: 76%

Q: What about the “Population Pyknosed Nuclei (%)” value [6] of the same compound?
A: 11%

Q: And the “Population Tubulin-Different-Phenotype (%)” value [6]?
A: 21%

Q: What about the “Total Cell Count” value [6] of the same compound?
A: 69

Q: What about the “Population Apoptotic (%)” value [7] of the same compound?
A: 49%

Q: And the “Population Fragmented Nuclei (%)” value [7]?
A: 24%

Q: What about the “Population Healthy Nuclei (%)” value [7] of the same compound?
A: 51%

Q: And the “Population Hoechst High Intensity Objects (%)” value [7]?
A: 50%

Q: And the “Population Membrane Permeable-Phenotype (%)” value [7]?
A: 0%

Q: And the “Population Mitochondria Different-Phenotype (%)” value [7]?
A: 10%

Q: And the “Population Mitotic Cells (%)” value [7]?
A: 50%

Q: And the “Population Normal (%)” value [7]?
A: 50%

Q: And the “Population Pyknosed Nuclei (%)” value [7]?
A: 24%

Q: And the “Population Tubulin-Different-Phenotype (%)” value [7]?
A: 31%

Q: What about the “Total Cell Count” value [7] of the same compound?
A: 430

Q: What about the “Population Apoptotic (%)” value [8] of the same compound?
A: 20%

Q: What about the “Population Fragmented Nuclei (%)” value [8] of the same compound?
A: 45%

Q: And the “Population Healthy Nuclei (%)” value [8]?
A: 40%

Q: And the “Population Hoechst High Intensity Objects (%)” value [8]?
A: 44%

Q: What about the “Population Membrane Permeable-Phenotype (%)” value [8] of the same compound?
A: 3%

Q: And the “Population Mitochondria Different-Phenotype (%)” value [8]?
A: 20%

Q: And the “Population Mitotic Cells (%)” value [8]?
A: 80%

Q: What about the “Population Normal (%)” value [8] of the same compound?
A: 55%

Q: What about the “Population Pyknosed Nuclei (%)” value [8] of the same compound?
A: 14%

Q: And the “Population Tubulin-Different-Phenotype (%)” value [8]?
A: 51%

Q: What about the “Total Cell Count” value [8] of the same compound?
A: 129
